# An excerpt weighted towards active compounds, which were near 4.6% of everything screened.
# TAAR1 ag = human TAAR1 agonists, primary screen, Fluo-8 calcium fluorescence, CHO RD-HGA16 cells; Trace amine-associated receptor 1 (Homo sapiens), Q96RJ0; vehicle wells 0%, saturating PEA agonist 100%; activation, % at 3 µM; 360,000 tested, 0.99% active; AID 624467, 2012;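 active = activation above the mean activation of all test compounds in the run plus 3 SD, cut at about 38% in these data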
# Target sequence (Q96RJ0 whole entry, looked up): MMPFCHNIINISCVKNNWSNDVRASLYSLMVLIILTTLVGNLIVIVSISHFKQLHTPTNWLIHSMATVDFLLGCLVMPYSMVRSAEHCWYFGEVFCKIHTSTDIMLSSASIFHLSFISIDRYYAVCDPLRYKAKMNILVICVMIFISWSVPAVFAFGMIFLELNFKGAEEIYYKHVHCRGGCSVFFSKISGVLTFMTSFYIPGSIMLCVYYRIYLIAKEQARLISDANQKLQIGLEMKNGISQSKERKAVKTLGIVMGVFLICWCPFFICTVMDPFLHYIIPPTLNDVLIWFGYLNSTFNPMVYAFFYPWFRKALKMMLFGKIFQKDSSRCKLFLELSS
#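 Test system: RD-HGA16 (CHO) cells co-expressing Gα16 and hTAAR1; dosing: one-point dosing at 3 µM (nominal); timing: 17-24 h seeding, 75 min 37 °C dye, 30 min RT; signal: kinetic Fluo-8 calcium fluorescence; read-out basis: % activation relative to PEA EC100 response; controls: DMSO and PEA EC100; replicates: n 1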
# OX1R antag-1 = OX1R (HCRTR1) antagonists, primary screen, fluorescence, CHO/OX1R cells, Fluo-8 calcium, orexin A | Orexin/Hypocretin receptor type 1 (Homo sapiens), O43613 | Fluo-8 calcium fluorescence | inhibition, % at 5 µM | 330,000 tested, 0.43% active | AID 434989, 2010;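 active = inhibition above its plate's threshold, mean inhibition of all tested compounds on the plate plus 3 SD, cut at about 37% in these data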
# CHO parental Ca = ATP-evoked calcium signal inhibitors, parental CHO, primary screen, counter-screen for OX1R antagonist project, cell-based, fluorescence, Fluo-8 calcium dye. parental CHO-K1, ATP-induced calcium, Fluo-8 fluorescence. inhibition, % at 5.6 µM. 330,000 tested, 0.63% active;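 active = inhibition above that plate's mean sample inhibition plus 3 SD, cut at about 26% in these data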
#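 material = parental CHO cells | also added = ATP as calcium-mobilizing challenge | dosing = single point at 5.6 µM | detection = intracellular calcium via Fluo-8 no-wash fluorescent dye | read-out = % inhibition | benchmarks = low control ATP plus DMSO, high control DMSO only | repeats = one well per compound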
# OX1R antag-2 = antagonists of human orexin 1 receptor (OX1R) | OX1R-expressing cells, FRET antagonist read-out | inhibition, % at 6.6 µM | 330,000 tested, 1.8% active | AID 485270, 2010; in the data active = inhibition mostly above about 38%, no sharp cut-off; inactive = mostly below about 40%
# GPR7 antag = GPR7 receptor antagonists, primary screen, cell-based, fluorescence, single concentration | GPR7-expressing cells, fluorescence antagonist assay | 290,000 tested, 1.1% active | AID 1861, 2009 | inhibition, % at 4.4 µM; in the data active = inhibition above about 16%, passing the limit was not always enough;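 also: cells stimulated with the agonist NPW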
# Target sequence (P48145 whole entry, looked up): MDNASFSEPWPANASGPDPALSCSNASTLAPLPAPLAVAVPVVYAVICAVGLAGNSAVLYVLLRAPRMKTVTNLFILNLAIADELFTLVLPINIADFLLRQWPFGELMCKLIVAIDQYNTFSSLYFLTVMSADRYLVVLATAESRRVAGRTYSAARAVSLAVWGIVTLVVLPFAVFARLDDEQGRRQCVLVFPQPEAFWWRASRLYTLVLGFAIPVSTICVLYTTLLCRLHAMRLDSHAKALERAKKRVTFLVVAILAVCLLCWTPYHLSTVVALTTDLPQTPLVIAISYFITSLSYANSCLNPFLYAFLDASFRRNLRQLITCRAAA
# TAAR1 antag = human TAAR1 antagonists, primary screen, Fluo-8 calcium fluorescence, CHO RD-HGA16 cells; Trace amine-associated receptor 1 (Homo sapiens), Q96RJ0; antagonist; inhibition, % at 3 µM; 360,000 tested, 1.5% active; AID 624466, 2012;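 active = inhibition above a per-plate cutoff, the mean inhibition of test compounds on that plate plus 3 SD, cut at about 49% in these data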
#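 Material: CHO RD-HGA16 cells bearing hTAAR1; compound dosing: one-point dosing, 3 µM nominal final; schedule: dye loading 75 min at 37 °C, then 30 min room temperature; measured by: calcium fluorescence with Fluo-8; control set: vehicle and agonist controls; replication: n of 1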
# GPR7 antag cf = GPR7 receptor antagonists, confirmation, cell-based, fluorescence, single concentration; shares compounds with GPR7 antag; GPR7-expressing cells, calcium fluorescence antagonist mode; inhibition, % at 4.4 µM; 2,400 tested, 52% active; in the data active = inhibition above about 24%;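 also: stimulated with the GPR7 agonist NPW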
# MCHR1 antagonist = MCHR1 antagonists in cells, counter-screen for GPR7 antagonist project, cell-based, fluorescence, human; shares compounds with GPR7 antag; MCHR1-expressing cells, fluorescence antagonist assay; inhibition, % at 4.4 µM; 2,400 tested, 62% active; in the data active = inhibition above about 22%
# Hits are given with their value; . = inactive; / = no result given.
SMILES,TAAR1 ag,OX1R antag-1,CHO parental Ca,OX1R antag-2,GPR7 antag,TAAR1 antag,GPR7 antag cf,MCHR1 antagonist
COc1ccc(Cl)c2sc(NC(=O)C3=COCCO3)nc12,.,.,.,.,/,.,/,/
CC1CCC2C(=O)N(c3cccc(C(=O)Nc4ccccc4Cl)c3)C(=O)C2C1 (centres undefined),.,.,.,.,.,.,/,/
Cn1nnnc1SCC(=O)N1CCCCC1,.,.,.,.,.,.,/,/
COC(=O)C1=C(C)N(Cc2ccccc2)C(=NCc2ccc(OC)cc2)N[C@H]1c1cccc(F)c1,.,.,.,.,43.6,.,50.7,41.0
Cc1nc(NC(=O)c2ccccc2)sc1C1(C)CC(c2ccc(OC(F)(F)F)cc2)=NO1 (centres undefined),/,.,.,.,/,/,/,/
Cc1cc(C[n+]2cc(Br)ccc2N)c2ncccc2c1,.,.,.,.,30,.,29,.
Cn1c(=O)c2cc3ccccc3nc2n(C)c1=O,.,.,.,.,.,.,/,/
O=C(Nc1nc2c(F)cc(F)cc2s1)C1CC1,.,.,.,.,23,.,.,34
Cc1nc(NC(C)c2ccccc2)c2c3c(sc2n1)CCC3 (centres undefined),/,.,.,.,27,/,28,29
O=S1(=O)N[C@@H](Cc2ccccc2)COc2cccc(NCCO)c21,.,/,/,/,/,.,/,/
O=C(Nc1cccnc1)c1ccc(COc2ccccc2Br)o1,.,.,.,.,69,.,33,54
CC(C)(C)C(=O)c1c(N)[nH]c(C(=O)c2ccccc2)c1-c1ccc(C(F)(F)F)cc1,.,/,/,/,/,.,/,/
Cn1c(=O)c2c(nc(N3CCN(Cc4ccccc4)CC3)n2CCCc2ccccc2)n(C)c1=O,.,.,.,.,.,.,/,/
COc1ccc(S(=O)(=O)N2CCC(C(=O)NCc3ccccc3)CC2)cc1OC,.,.,.,.,.,.,/,/
Cc1ccc2nc(C)c3c(c2c1)N(c1ccc(F)cc1)CC3,.,.,.,.,35,.,42,31
N#Cc1ccc(CSc2nnc(-c3ccncc3)n2CCc2ccccc2)cc1,.,.,.,.,.,.,/,/
Cc1ccccc1NC(=O)CSc1nc2ccccc2c(=O)n1CC1CCCO1 (centres undefined),.,/,/,/,.,.,/,/
Cn1c(N)c(C(=O)COC(=O)/C=C/c2ccc(Cl)c(Cl)c2)c(=O)n(C)c1=O,.,.,.,.,/,.,/,/
COc1ccc(-n2c(SCCC#N)nnc2-c2cc(Cl)ccc2OC)cc1Cl,.,.,.,.,24,.,40,46
COc1ccccc1C(=O)Oc1cc(C)[nH]c(=O)c1[N+](=O)[O-],.,.,.,.,.,.,/,/
COc1cc(OC)c(CN2CCc3c([nH]c4ccccc34)C2)cc1Br,.,.,.,.,29,.,.,.
Cc1cnc(CNC(=O)c2ccc3oc(Cc4ccc(Cl)cc4)nc3c2)cn1,.,.,.,.,23,.,.,.
Cc1cc2c(cc(C(=O)OCC(=O)NCc3ccco3)n2C)s1,.,.,.,.,29,.,.,22
COc1ccccc1NC(=O)COC(=O)/C=C/c1ccc2c(c1)OCO2,.,.,.,.,33,.,.,.
CCOCCCn1c(=N)c(C(=O)NCc2ccc3c(c2)OCO3)cc2c(=O)n3ccccc3nc21,.,/,/,/,22.1,.,29.3,.
SMILES,TAAR1 ag,OX1R antag-1,CHO parental Ca,OX1R antag-2,GPR7 antag,TAAR1 antag,GPR7 antag cf,MCHR1 antagonist
Nc1nc(SCC(=O)c2c(N)n(C3CC3)c(=O)[nH]c2=O)n[nH]1,.,/,/,/,/,.,/,/
CCc1ccccc1Oc1nc(NC(C)C)nc2ccsc12,.,/,/,/,/,.,/,/
COc1ccc(-c2onc(C)c2-c2cnn(-c3ccccc3)c2)c(O)c1C,.,.,.,.,32,.,25,34
O=C(CNS(=O)(=O)c1ccccc1)OCC(=O)c1ccc(OC(=O)c2ccccc2)cc1,.,.,.,.,24.1,.,26.1,39.4
CCOC(=O)c1[nH]c(CN2CCN(c3ccc(OC)cc3)CC2)c(C(=O)OCC)c1C,51,.,.,.,25,.,.,39
CCOC(=O)c1cc2ccccc2n1CCN(CC)CC,.,.,.,.,31.3,.,.,.
COc1ccc(C(=O)Nc2cccc([N+](=O)[O-])c2)cc1Br,.,.,.,.,.,.,/,/
COc1ccc(S(=O)(=O)Nc2ccc(S(=O)(=O)N3CCCC3)cc2)cc1,.,.,.,.,.,.,/,/
COc1ccc(OC)c(N(C)S(=O)(=O)c2ccc3c(c2)N(C(C)=O)CCO3)c1,.,.,.,.,.,.,/,/
COc1ccc(NC2=NCCCCC2)cc1,.,.,.,.,.,.,/,/
CCCC(O)(CCC)C(=O)NN(C(=O)OC)c1ccccc1,.,.,.,.,.,.,/,/
COc1cc(C(=O)N/N=C/c2sccc2C)cc(OC)c1OC,.,/,/,/,28,.,29,31
COc1ccc(NC(=O)N2CCc3cc(OC)c(OC)cc3C2)cc1,.,.,.,.,.,.,/,/
COC(=O)[C@]12C[C@H](CC(=O)NCc3cccs3)C(=O)N(Cc3ccccc3)C1=C[C@H](C(C)(C)C)O[C@@H]2C,.,/,/,/,/,.,/,/
CC(=O)Nc1ccc(NC(=O)c2ccc(S(=O)(=O)N(C)c3ccccc3)cc2)cc1,.,.,.,.,/,.,/,/
CC(C)NC(=O)COC(=O)c1ccc(Oc2ccccc2)cc1,.,.,.,.,28,.,.,35
Cc1cc(C)nc(/N=C(\N)Nc2ccc(OCc3ccccc3)cc2)n1,127,105,89,.,101,106,99,107
C[C@H](CO)N1C[C@H](C)[C@H](CN(C)C(=O)Nc2cccc(F)c2)Oc2cc(Br)ccc2S1(=O)=O,.,/,/,/,/,.,/,/
Cc1ccc(-c2csc(N3CCN(CCCn4c(C(F)(F)F)nc5ccccc54)CC3)n2)cc1,.,.,.,.,.,.,/,/
Clc1ccc(-c2cc(-c3nnc4n3CCCCC4)c3ccccc3n2)cc1,.,.,.,.,.,.,/,/
Cc1ccc(C(C)C)c(OCCNCc2ccccc2)c1,.,.,.,.,30,.,.,68

# Screening results from PubChem BioAssay.
